The text below walks through data of ChEMBL document CHEMBL1129272, “Identification of the first retinoid X, receptor homodimer antagonist” (J Med Chem, 1996).

A word on the EC50: it is the concentration needed to bring the measured effect to its halfway point. As usually defined, the Ki is the equilibrium dissociation constant of an inhibitor or competing ligand from its target.

Test [1] addresses T1, Retinoic acid receptor RXR-alpha (Homo sapiens, UniProt P19793).
T1 sequence (P19793 whole entry): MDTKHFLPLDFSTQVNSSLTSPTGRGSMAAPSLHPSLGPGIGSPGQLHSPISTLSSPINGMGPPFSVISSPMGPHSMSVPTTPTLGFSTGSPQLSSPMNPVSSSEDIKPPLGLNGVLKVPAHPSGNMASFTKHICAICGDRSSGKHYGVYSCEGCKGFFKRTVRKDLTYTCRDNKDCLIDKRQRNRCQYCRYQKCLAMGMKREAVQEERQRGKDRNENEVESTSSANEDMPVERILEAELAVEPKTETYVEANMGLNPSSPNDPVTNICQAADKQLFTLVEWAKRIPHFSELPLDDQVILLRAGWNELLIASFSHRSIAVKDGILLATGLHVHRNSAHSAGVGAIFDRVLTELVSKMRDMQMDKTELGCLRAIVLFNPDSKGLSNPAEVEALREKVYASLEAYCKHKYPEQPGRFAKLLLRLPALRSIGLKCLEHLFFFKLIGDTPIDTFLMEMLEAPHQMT
Nature of the test: Transcriptional ativation of Retinoid X receptor RXR alpha.

The target in test [2] is T2, Retinoic acid receptor RXR-gamma (Homo sapiens, UniProt P48443).
T2 sequence (P48443 whole entry): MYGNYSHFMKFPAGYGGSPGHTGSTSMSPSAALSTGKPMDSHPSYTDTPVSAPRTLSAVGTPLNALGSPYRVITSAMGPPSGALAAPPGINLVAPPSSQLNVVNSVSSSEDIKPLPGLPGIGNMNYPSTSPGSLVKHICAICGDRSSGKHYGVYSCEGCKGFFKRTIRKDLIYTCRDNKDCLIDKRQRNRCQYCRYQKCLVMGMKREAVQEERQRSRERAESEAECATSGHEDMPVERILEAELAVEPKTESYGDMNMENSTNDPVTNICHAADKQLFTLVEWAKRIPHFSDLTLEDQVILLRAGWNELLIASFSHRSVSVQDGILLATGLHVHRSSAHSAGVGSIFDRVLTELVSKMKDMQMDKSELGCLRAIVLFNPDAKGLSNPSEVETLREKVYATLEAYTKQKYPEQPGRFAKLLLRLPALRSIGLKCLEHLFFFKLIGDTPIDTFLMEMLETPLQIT
Put plainly: Transcriptional activation of Retinoid X receptor RXR gamma. A digest of the protocol:
(§1)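 In transiently cotransfected CV-1 cells, the receptor vector was paired with a reporter (RXRβ: CPRE-tk-Luc; RXRγ: CRBPII-tk-Luc) plus an RSV-β-Gal internal control. Compound was tested at 1 x 10^-12 to 1 x 10^-5 M in log dilutions. Luciferase was corrected by β-galactosidase and expressed as % of the 9-cis-RA maximum to give EC50. Three experiments, triplicate points.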

For test [3], the target named is T3, Retinoic acid receptor RXR-beta (Homo sapiens, UniProt P28702).
T3 sequence (P28702 whole entry): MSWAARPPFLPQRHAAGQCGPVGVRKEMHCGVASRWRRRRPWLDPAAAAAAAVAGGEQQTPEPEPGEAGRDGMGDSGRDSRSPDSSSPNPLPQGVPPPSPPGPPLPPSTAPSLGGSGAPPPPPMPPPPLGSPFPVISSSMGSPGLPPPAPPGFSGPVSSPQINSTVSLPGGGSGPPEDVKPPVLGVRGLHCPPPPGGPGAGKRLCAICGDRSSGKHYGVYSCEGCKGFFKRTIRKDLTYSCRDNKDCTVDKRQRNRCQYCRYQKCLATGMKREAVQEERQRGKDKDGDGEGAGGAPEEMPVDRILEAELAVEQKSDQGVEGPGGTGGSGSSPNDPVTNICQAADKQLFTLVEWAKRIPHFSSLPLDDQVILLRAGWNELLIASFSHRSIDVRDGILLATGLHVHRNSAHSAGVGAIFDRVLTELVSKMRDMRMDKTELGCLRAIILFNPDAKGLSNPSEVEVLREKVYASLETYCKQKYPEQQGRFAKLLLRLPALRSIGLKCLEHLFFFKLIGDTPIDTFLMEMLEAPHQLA
Put plainly: Transcriptional activation of Retinoid X receptor RXR beta. A digest of the protocol:
as §1

Test [4] deals with T4, Retinoic acid receptor gamma (Homo sapiens, UniProt P13631).
T4 sequence (P13631 whole entry): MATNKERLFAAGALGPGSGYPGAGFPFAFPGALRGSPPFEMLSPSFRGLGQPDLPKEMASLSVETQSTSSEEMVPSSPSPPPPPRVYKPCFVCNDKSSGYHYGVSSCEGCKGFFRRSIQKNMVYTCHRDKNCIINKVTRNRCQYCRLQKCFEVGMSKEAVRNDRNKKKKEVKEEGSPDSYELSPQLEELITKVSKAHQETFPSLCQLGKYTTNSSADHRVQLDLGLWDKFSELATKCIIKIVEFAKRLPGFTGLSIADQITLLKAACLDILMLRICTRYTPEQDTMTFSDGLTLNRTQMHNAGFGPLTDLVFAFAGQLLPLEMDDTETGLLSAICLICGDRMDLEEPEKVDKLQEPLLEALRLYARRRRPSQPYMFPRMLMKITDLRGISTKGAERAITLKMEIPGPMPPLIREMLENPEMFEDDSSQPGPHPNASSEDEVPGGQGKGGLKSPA
Put plainly: Inhibition of [3H]ATRA binding to Retinoic acid receptor RAR gamma. In short, it runs like this:
(§2)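 Receptors expressed recombinantly in a baculovirus system. Binding was measured by competition against 5 nM [3H]-all-trans-RA. Ki was calculated by the Cheng–Prusoff method.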

Test [5] deals with T2, Retinoic acid receptor RXR-gamma. Put plainly: Inhibition of [3H]targretin binding to Retinoid X receptor RXR gamma. In short, it runs like this:
(§3)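 Recombinant receptors were expressed in a baculovirus system. Test ligands competed with [3H]Targretin (LGD1069) for binding. Ki values were derived by the Cheng–Prusoff method.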

Test [6] deals with T4, Retinoic acid receptor gamma. Put plainly: Transcriptional activation of Retinoic acid receptor RAR gamma. A digest of the protocol: (§4)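 CV-1 cells were transiently cotransfected with the receptor expression vector, a ΔMTV-TREp-Luc reporter and an RSV-β-Gal internal control, then incubated with compound (log dilutions, 1 x 10^-12 to 1 x 10^-5 M). Luciferase was normalized by β-galactosidase. Response is % of the all-trans-RA maximum, giving EC50. Three experiments, triplicates at each concentration.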

Test [7] addresses T3, Retinoic acid receptor RXR-beta. Nature of the test: Inhibition of [3H]-Targretin binding to Retinoid X receptor RXR beta. A digest of the protocol: as §3
Test [8] deals with T5, Retinoic acid receptor beta (Homo sapiens, UniProt P10826).
T5 sequence (P10826 whole entry): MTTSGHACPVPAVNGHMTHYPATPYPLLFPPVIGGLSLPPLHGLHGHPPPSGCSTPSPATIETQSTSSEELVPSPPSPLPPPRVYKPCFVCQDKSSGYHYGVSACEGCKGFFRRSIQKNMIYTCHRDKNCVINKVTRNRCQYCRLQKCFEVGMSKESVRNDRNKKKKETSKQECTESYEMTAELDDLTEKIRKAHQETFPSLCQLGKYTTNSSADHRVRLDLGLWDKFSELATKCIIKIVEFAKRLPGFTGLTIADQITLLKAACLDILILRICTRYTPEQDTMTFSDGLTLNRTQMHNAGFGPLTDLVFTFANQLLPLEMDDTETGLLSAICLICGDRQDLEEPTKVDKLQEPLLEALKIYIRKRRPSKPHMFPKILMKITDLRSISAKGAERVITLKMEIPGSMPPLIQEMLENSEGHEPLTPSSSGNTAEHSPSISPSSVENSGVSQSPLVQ
Put plainly: Inhibition of [3H]ATRA binding to Retinoic acid receptor RAR beta. In short, it runs like this:
as §2

Test [9] addresses T5, Retinoic acid receptor beta. Nature of the test: Transcriptional activation of Retinoic acid receptor RAR beta. In short, it runs like this: as §4
For test [10], the target named is T1, Retinoic acid receptor RXR-alpha. Nature of the test: Inhibition of [3H]targretin binding to Retinoid X receptor RXR alpha.
In test [11] the target is T6, Retinoic acid receptor alpha (Homo sapiens, UniProt P10276).
T6 sequence (P10276 whole entry): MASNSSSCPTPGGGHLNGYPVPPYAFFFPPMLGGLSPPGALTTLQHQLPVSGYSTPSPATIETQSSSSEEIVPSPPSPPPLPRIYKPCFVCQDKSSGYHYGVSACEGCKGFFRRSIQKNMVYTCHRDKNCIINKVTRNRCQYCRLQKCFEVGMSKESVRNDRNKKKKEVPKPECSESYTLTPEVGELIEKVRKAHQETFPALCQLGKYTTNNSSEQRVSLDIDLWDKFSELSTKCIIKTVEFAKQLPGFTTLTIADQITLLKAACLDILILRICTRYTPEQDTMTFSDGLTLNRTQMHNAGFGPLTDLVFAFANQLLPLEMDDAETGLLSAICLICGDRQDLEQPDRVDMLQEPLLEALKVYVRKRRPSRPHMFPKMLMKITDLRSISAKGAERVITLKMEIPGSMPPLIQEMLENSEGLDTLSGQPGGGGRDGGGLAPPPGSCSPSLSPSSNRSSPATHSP
Put plainly: Inhibition of [3H]ATRA binding to Retinoic acid receptor RAR alpha. A digest of the protocol:
as §2

Test [12] deals with T6, Retinoic acid receptor alpha. Put plainly: Transcriptional activation of Retinoic acid receptor RAR alpha. A digest of the protocol:
as §4

Regarding `CCOc1cc2c(cc1\C(C)=C/C=C/C(C)=C/C(=O)O)C(C)(C)CCC2(C)C`, the EC50 in [1] is 8 nM; in test [2], 7 nM; in test [3], 9 nM; in [6], 121 nM; in [9], 31 nM. The inhibition constant (Ki) in test [4] is 4210 nM; in test [5], 17 nM; in [7], 12 nM; in [8] it was 3120 nM; in [10], 4 nM; in [11], 2580 nM.

Regarding `COc1cc2c(cc1\C(C)=C/C=C/C(C)=C/C(=O)O)C(C)(C)CCC2(C)C`, the EC50 in [1] came to 5 nM; in test [2], 9 nM; in [3], 8 nM; in test [6], 17 nM; in [12], 40 nM; in test [9] it was 8 nM. Moreover, the Ki in test [4] came out at 437 nM; in test [5] it was 4 nM; in test [7], 2 nM; in [8], 400 nM; in test [10], 2 nM; in test [11], 306 nM.

Turning to `CCCOc1cc2c(cc1\C(C)=C/C=C/C(C)=C/C(=O)O)C(C)(C)CCC2(C)C`, the Ki in test [4] was 6090 nM; in [7] it was 9 nM; in [8], 2590 nM; in test [11], 1790 nM. Besides, the EC50 in test [6] came to 192 nM.
